The source of these data is publication PMC3656655 (European journal of pharmacology, 2012).

“Also recorded” adds a separate entry of the source. Like-named read-outs stand apart in the source and are kept apart here.

One assay has as its system human SERT. The note with it: read-out: KM as SERT substrate, racemic, ref Cozzi and Foley, 2003; cited from earlier work.
Assay [1] concerns horizontal locomotor activity. To be noted: cited from earlier work; for Locomotor effects in vivo compared to methcathinone: ref Foley and Cozzi, 2003.
Assay [2] relates to extracellular 5-HT in nucleus accumbens. To be noted: ref Baumann et al., 2012; Kehr et al. (2011); cited from earlier work.
The test system of assay [3] is extracellular dopamine in nucleus accumbens. To be noted: ref Baumann et al., 2012; Kehr et al. (2011); cited from earlier work.
Assay [4] has as its target T1, hSERT (Homo sapiens, UniProt P31645). Briefly: Inhibition of hSERT-mediated [3H]5-HT uptake into human platelets. It counts as cell-based.
The target of assay [5] is T2, hNET (Homo sapiens, UniProt P23975). Briefly: Inhibition of hNET-mediated [3H]NE uptake into C6-hNET cells. It counts as cell-based.
For another assay, the target named is hDAT (Homo sapiens, UniProt Q01959). The assay can be described thus: Inhibition of hDAT-mediated [3H]DA uptake into HEK293-hDAT cells. It counts as cell-based.
A further assay concerns the target rSERT (Rattus norvegicus, UniProt P31652). Briefly: Drug-evoked [3H]5-HT release via rSERT in rat brain synaptosomes. It counts as biochemical. The note with it: for Fold more potent than methcathinone as [3H]5-HT releasing agent: SERT release.
Another assay addresses rNET (Rattus norvegicus, UniProt Q63380). Briefly: Drug-evoked [3H]MPP+ release via rNET in rat brain synaptosomes. It counts as biochemical.
In assay [6] the target is T3, rDAT (Rattus norvegicus, UniProt P23977). Briefly: Drug-evoked [3H]MPP+ release via rDAT in rat striatal synaptosomes. It counts as biochemical.
Assay [7] concerns extracellular 5-HT in nucleus accumbens. The assay can be described thus: In vivo microdialysis of nucleus accumbens, dialysate 5-HT. The note with it: rat, i.v.; for Effect on extracellular 5-HT in nucleus accumbens: methcathinone 0.3 then 1.0 mg/kg, 4-TFMAP 1.0 then 3.0 mg/kg. In outline:
(§1)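 Male Sprague-Dawley rats (300–350 g) under pentobarbital anaesthesia (60 mg/kg i.p.) get a jugular catheter and a nucleus accumbens guide cannula (1.6 mm lateral, 1.6 mm anterior to bregma, 6.0 mm below dura). Next morning, dialysate is collected every 20 min and assayed for DA and 5-HT by HPLC-ECD. After three stable baselines, two i.v. doses in saline (1 mL/kg) are given 60 min apart, with sampling for 120 min. Data are % of mean baseline; n=6 saline, 7 per drug; two-way ANOVA with Bonferroni.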

The test system of assay [8] is extracellular dopamine in nucleus accumbens. Briefly: In vivo microdialysis of nucleus accumbens, dialysate dopamine. Set-up: species or system rat. To be noted: i.v.; for Effect on extracellular dopamine in nucleus accumbens: rat, methcathinone 0.3 then 1.0 mg/kg, 4-TFMAP 1.0 then 3.0 mg/kg. In short, it runs like this:
as §1

Assay [9] deals with T1, hSERT. The note with it: read-out: SERT [3H]5-HT uptake inhibition IC50, ref Cozzi et al., 1999; cited from earlier work.
In assay [10] the target is T2, hNET. To be noted: read-out: NET [3H]NE uptake inhibition IC50, ref Cozzi et al., 1999; cited from earlier work.
Assay [11] addresses T3, rDAT. The note with it: read-out: DAT [3H]DA uptake inhibition IC50, ref Cozzi et al., 1999; cited from earlier work.
Assay [12] has as its system horizontal locomotor activity. The assay can be described thus: Horizontal locomotor activity during microdialysis. It counts as in vivo. To be noted: rat, i.v.; methcathinone 0.3 then 1.0 mg/kg, 4-TFMAP 1.0 then 3.0 mg/kg. In outline: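 Horizontal activity is recorded by a photobeam ring (2.54 cm spacing) in a 43 cm cubic arena, where rats stay overnight and during microdialysis. It is binned every 20 min, from 60 min before to 120 min after two sequential i.v. injections given 60 min apart (saline vehicle, 1 mL/kg). Data are normalized to % of three pre-injection bins and compared with saline controls (n=6; drugs n=7) by two-way ANOVA with Bonferroni.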

Setting [13] is: SERT [3H]5-HT release EC50, rat brain synaptosomes, mean ±S.E.M.
The mark [14] stands for this setting: read-out: NET [3H]MPP+ release EC50, mean ±S.E.M.

Chain of rSERT (P31652 whole entry): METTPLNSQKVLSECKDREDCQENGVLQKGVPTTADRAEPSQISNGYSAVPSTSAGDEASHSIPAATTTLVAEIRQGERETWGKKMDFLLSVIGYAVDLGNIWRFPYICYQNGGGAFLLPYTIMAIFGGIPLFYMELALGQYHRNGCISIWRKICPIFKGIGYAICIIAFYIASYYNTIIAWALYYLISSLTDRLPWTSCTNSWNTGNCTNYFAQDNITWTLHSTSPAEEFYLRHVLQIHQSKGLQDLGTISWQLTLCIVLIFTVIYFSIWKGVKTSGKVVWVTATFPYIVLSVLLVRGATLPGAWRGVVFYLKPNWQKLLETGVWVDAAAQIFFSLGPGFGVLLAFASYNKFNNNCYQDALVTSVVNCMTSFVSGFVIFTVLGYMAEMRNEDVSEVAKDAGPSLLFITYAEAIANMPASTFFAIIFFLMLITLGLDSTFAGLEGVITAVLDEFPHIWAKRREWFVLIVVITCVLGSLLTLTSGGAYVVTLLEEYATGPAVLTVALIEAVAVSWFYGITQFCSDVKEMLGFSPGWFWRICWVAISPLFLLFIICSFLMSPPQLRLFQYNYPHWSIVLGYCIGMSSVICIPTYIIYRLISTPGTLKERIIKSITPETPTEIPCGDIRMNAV
T1 sequence (P31645 whole entry): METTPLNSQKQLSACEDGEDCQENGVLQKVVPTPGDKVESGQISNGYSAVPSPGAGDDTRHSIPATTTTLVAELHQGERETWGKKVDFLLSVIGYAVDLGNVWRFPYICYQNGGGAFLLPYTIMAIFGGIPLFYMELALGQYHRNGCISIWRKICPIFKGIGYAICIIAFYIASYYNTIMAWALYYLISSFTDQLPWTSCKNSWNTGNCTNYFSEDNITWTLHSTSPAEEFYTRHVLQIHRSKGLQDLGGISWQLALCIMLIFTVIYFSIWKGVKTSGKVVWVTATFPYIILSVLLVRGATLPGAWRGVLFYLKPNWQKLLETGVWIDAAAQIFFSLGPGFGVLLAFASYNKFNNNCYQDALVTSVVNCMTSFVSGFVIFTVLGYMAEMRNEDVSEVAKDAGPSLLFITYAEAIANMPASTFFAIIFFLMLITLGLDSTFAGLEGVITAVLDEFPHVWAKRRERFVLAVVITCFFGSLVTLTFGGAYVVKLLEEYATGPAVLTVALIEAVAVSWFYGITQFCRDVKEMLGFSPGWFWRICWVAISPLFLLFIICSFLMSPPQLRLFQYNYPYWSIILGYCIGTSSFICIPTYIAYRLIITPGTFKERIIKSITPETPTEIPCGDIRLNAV
Chain of rNET (Q63380 1-617): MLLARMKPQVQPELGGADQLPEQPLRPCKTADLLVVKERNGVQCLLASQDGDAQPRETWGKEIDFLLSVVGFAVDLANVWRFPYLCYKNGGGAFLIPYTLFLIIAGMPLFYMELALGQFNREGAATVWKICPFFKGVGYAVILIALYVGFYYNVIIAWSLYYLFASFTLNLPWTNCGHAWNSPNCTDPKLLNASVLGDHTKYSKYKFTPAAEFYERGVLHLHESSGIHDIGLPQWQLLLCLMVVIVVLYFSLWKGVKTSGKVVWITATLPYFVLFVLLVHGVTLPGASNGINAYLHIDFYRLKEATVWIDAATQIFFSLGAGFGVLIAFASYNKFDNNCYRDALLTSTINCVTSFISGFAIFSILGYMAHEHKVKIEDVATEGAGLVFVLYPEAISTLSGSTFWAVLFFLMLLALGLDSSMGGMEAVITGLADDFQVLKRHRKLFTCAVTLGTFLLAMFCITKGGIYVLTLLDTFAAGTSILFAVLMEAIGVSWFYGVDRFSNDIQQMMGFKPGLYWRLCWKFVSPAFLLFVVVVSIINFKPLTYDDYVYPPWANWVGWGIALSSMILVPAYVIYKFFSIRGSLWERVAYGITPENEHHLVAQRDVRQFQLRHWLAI
T3 sequence (P23977 whole entry): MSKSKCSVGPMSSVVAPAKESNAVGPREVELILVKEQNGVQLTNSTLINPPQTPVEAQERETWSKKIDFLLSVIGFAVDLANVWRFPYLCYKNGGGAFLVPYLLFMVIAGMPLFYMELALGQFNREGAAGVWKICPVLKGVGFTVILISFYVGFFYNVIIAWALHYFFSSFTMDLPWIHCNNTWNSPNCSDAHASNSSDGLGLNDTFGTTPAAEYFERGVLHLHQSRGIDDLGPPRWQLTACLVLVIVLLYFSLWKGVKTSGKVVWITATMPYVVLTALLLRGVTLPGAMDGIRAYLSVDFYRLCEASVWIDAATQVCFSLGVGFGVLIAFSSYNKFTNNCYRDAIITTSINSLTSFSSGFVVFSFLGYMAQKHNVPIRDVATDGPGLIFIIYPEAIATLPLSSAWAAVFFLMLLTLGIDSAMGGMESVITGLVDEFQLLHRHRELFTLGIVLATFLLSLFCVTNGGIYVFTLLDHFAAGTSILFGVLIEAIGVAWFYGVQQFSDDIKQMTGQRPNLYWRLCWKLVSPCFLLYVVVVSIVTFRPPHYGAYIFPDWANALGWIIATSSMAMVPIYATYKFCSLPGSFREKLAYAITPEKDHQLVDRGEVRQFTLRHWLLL
T2 sequence (P23975 whole entry): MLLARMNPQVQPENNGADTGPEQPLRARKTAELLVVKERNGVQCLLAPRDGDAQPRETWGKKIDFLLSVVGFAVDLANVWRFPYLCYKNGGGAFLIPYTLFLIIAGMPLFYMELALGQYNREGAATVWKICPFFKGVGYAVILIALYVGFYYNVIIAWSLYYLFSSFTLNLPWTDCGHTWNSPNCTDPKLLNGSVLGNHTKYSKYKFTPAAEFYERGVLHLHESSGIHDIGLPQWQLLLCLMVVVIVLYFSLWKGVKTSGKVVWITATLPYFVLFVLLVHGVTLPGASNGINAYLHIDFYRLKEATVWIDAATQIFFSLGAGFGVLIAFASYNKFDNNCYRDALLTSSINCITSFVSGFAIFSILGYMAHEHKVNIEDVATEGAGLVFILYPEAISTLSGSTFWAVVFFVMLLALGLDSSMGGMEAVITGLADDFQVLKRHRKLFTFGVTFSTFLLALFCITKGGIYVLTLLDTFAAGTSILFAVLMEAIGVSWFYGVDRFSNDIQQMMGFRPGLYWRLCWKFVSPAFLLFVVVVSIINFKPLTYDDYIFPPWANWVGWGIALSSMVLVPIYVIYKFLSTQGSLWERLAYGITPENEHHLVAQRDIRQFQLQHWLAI
Chain of hDAT (Q01959 whole entry): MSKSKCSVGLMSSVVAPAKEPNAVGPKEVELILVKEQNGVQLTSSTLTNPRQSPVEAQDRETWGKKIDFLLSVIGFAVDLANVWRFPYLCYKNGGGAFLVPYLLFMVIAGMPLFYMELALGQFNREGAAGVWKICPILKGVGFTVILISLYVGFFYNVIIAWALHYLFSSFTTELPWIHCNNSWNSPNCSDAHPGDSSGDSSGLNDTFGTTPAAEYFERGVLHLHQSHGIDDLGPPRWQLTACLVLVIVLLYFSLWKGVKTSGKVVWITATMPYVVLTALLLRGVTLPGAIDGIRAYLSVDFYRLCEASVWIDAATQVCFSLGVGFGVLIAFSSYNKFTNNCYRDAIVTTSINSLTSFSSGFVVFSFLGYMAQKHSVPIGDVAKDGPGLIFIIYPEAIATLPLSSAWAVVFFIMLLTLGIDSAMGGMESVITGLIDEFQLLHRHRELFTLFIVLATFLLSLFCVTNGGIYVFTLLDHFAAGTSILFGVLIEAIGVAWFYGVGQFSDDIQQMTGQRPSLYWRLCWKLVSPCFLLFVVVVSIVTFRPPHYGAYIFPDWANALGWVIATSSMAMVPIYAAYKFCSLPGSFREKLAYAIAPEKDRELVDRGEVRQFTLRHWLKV

Turning to [^3H]methcathinone, in the assay on human SERT, the Km (commonly the concentration of substrate that gives half-maximal velocity) was 0.244 µM.
With `CNC(C)C(=O)c1cccc(Br)c1` (centres unmarked) [3-bromomethcathinone], the “Locomotor effects in vivo compared to methcathinone” value in assay [1] is given as “fewer locomotor effects”.
For the compound `CNC(C)C(=O)c1ccc(C)cc1` (centres unmarked) [mephedrone, 4-methylmethcathinone], the “Effect on 5-HT release in nucleus accumbens” value in assay [2] was “stimulated both 5-HT and DA release”. Besides, the “Effect on DA release in nucleus accumbens” value in assay [3] was “stimulated both 5-HT and DA release”. Also, the “Effect on locomotor activity” value in assay [1] (1 and 3 mg/kg, ref Baumann et al., 2012, Kehr et al. (2011)) is on record as “dose-related locomotor stimulation”.
For `CNC(C)C(=O)c1ccc(Br)cc1` (centres unmarked) [4-bromomethcathinone], the “Locomotor effects in vivo compared to methcathinone” value in assay [1] is “fewer locomotor effects”.
Consider `CNC(C)C(=O)c1cccc(C(F)(F)F)c1` (centres unmarked) [3-TFMAP, 2-(methylamino)-1-(3-trifluoromethylphenyl)propan-1-one], for which the IC50 (commonly the concentration needed to halve the response being measured) on hSERT [4] was 11300 ± 400 nM; at hNET [5], 3000 ± 800 nM; against hDAT, 136000 ± 8000 nM. The figures for the EC50 on rSERT (setting [13]), on rNET (setting [14]) and on rDAT [6] were 380 ± 60 nM, 2700 ± 800 nM and 610 ± 90 nM, respectively. Moreover, the “Fold more potent than methcathinone as [3H]5-HT releasing agent” value on rSERT came to 10 fold.
As for `CNC(C)C(=O)c1ccccc1` (centres unmarked) [Methcathinone, reference compound], the concentration for a half-maximal effect (EC50) (as a rule, the concentration needed to bring the measured effect to its halfway point) at rSERT (read-out: SERT [3H]5-HT release EC50, rat brain synaptosomes, mean ±S.E.M.) stood at 4000 ± 1000 nM; on rNET (setting [14]), 20 ± 3 nM; on rDAT [6] (read-out: DAT [3H]MPP+ release EC50, rat striatal synaptosomes, mean ±S.E.M.), 20 ± 1 nM. For the same compound, in assay [7], the “Effect on extracellular 5-HT in nucleus accumbens” value was “large dose-dependent increases”. In addition, the “Potency as dopamine releasing agent relative to 5-HT releaser in vivo” value in [8] (rat nucleus accumbens) is “about twice as potent”. In [8], the “Effect on extracellular dopamine in nucleus accumbens” value is “large dose-dependent increases”. Also, the IC50 at hSERT [9] was 35000 ± 5000 nM; on hNET [10], 500 ± 100 nM; at rDAT [11] it was 360 ± 60 nM.
Take `CNC(C)C(=O)c1ccc(C(F)(F)F)cc1` (centres unmarked) [4-TFMAP, 2-(methylamino)-1-(4-trifluoromethylphenyl)propan-1-one]: the IC50 at hSERT [4] was determined as 4500 ± 600 nM; against hNET [5] it was 3000 ± 900 nM; against hDAT it was 200000 ± 50000 nM. In addition, the EC50 was 186 nM on rSERT (EC50 for [3H]5-HT release at rSERT, rat brain synaptosomes); 190 ± 30 nM at rSERT (setting [13]); 867 nM at rNET (read-out: EC50 for [3H]MPP+ release at rNET); 900 ± 300 nM on rNET (setting [14]); 2700 ± 300 nM on rDAT [6]. Besides, at rSERT, the “Fold more potent than methcathinone as [3H]5-HT releasing agent” value stood at 10 fold. Further, the “Potency on dialysate 5-HT relative to methcathinone” value in [7] (nucleus accumbens) is on record as “approximately 1/3”. Besides, in assay [7], the “Effect on extracellular 5-HT in nucleus accumbens” value was “increased extracellular 5-HT; also recorded: dose-related increase in 5-HT efflux”. Besides, the “Effect on extracellular dopamine in nucleus accumbens” value in assay [8] was “no effect; also recorded: did not stimulate dopamine release”. The “Effect on horizontal locomotor activity” value in assay [12] is listed as “no effect; also recorded: nor did it stimulate locomotor activity”.
With `CNC(C)C(=O)c1ccccc1C(F)(F)F` (centres unmarked) [2-TFMAP, 2-(methylamino)-1-(2-tri-fluoromethylphenyl)propan-1-one], the IC50 against hSERT [4] is 239000 ± 13000 nM; against hNET [5] it was 10000 ± 3000 nM; against hDAT, 689000 ± 160000 nM. Moreover, the figures for the EC50 at rSERT (setting [13]), on rNET (setting [14]) and at rDAT [6] were 8400 ± 800 nM, 2200 ± 300 nM and 8000 ± 900 nM, respectively.
